Reference: ChEMBL document CHEMBL2040809, “Synthesis and biological activity evaluation of cytidine-5'-deoxy-5-fluoro-N-[(alkoxy/aryloxy)] carbonyl-cyclic 2',3'-carbonates” (Eur J Med Chem, 2012)
≈ marks a conversion by molar mass, not a printed value.

Test system: L1210
Assay: Antitumor activity against mouse L1210 cells xenografted in BDF-1 mouse assessed as increase in mean survival time at 0.080 mmol/kg, po administered 5 days in a week for 3 weeks
Conditions: not given
Molecule `C[C@H]1O[C@@H](n2cc(F)c(NC(=O)Oc3ccc(Cl)cc3)nc2=O)[C@@H]2OC(=O)O[C@@H]21` has an MST of 26.3 days.

Test system: MCF7
Assay: Cytotoxicity against human MCF7 cells after 3 days MTT assay
Format: functional, cell-based
Conditions: MCF7, 72 h
In short: (§1)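 Cells held as monolayers in DMEM with 10% supplement. Seeded in 96-well plates on day 0 at densities set by doubling time: 1 × 10⁴/mL for HeLa and NCI-69, 2 × 10⁴/mL for MCF-7, 3 × 10⁴/mL for PZ-HPV-7. Five dilutions (10⁻⁸–5 × 10⁻⁶ mol/l), freshly prepared, added for 72 h. Growth read by MTT (succinate dehydrogenase activity); IC50 derived.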
`C[C@H]1O[C@@H](n2cc(F)c(NC(=O)Oc3ccc(Cl)cc3)nc2=O)[C@@H]2OC(=O)O[C@@H]21` showed an IC50 of 30 µg/mL (≈ 70.5 µM).

Test system: L1210
Assay: Antitumor activity against mouse L1210 cells xenografted in BDF-1 mouse assessed as increase in mean survival time at 0.16 mmol/kg, po administered 5 days in a week for 3 weeks
Conditions: not given
`C[C@H]1O[C@@H](n2cc(F)c(NC(=O)Oc3ccc(Cl)cc3)nc2=O)[C@@H]2OC(=O)O[C@@H]21` gave an MST of 23.7 days.

Test system: not listed separately
Assay: Cytotoxicity against human PZ-HPV-7 cells after 3 days MTT assay
Format: functional, cell-based
Conditions: 72 h
In short: as §1
`C[C@H]1O[C@@H](n2cc(F)c(NC(=O)Oc3ccc(Cl)cc3)nc2=O)[C@@H]2OC(=O)O[C@@H]21` gave an IC50 of 3 µg/mL (≈ 7.05 µM).

Test system: not listed separately
Assay: Toxicity in po dosed BDF-1 mouse
Format: organism-based
Conditions: in vivo
`C[C@H]1O[C@@H](n2cc(F)c(NC(=O)Oc3ccc(Cl)cc3)nc2=O)[C@@H]2OC(=O)O[C@@H]21` showed an LD50 of 2000 mg/kg.

Test system: not listed separately
Assay: Toxicity in po dosed BDF-1 mouse administered qd for 28 days
Format: organism-based
Conditions: in vivo
With `C[C@H]1O[C@@H](n2cc(F)c(NC(=O)Oc3ccc(Cl)cc3)nc2=O)[C@@H]2OC(=O)O[C@@H]21` the LD50 at 672 h was 200 mg/kg.

Test system: HeLa
Assay: Cytotoxicity against human HeLa cells after 3 days MTT assay
Format: functional, cell-based
Conditions: 72 h
In short: as §1
Molecule `C[C@H]1O[C@@H](n2cc(F)c(NC(=O)Oc3ccc(Cl)cc3)nc2=O)[C@@H]2OC(=O)O[C@@H]21` has an IC50 of 0.006 µg/mL (≈ 0.0141 µM).

Test system: NCI-H69
Assay: Cytotoxicity against human NCI-H69 cells after 3 days MTT assay
Format: functional, cell-based
Conditions: NCI-H69, 72 h
In short: as §1
For `C[C@H]1O[C@@H](n2cc(F)c(NC(=O)Oc3ccc(Cl)cc3)nc2=O)[C@@H]2OC(=O)O[C@@H]21`, the IC50 was 3 µg/mL (≈ 7.05 µM).
